Article PMC10203381 (Plant Communications, 2022)

Columns and labels:
[1] = system: MEP pathway intermediates in N. benthamiana leaves; type: in vivo, Nicotiana benthamiana; conditions: leaves infiltrated with SlDXS1, FSM 200 μM or NF 40 μM, 5 dpi; for Metabolite concentration DXP: control 7.69; for Metabolite concentration MEP: control 351.35; for Metabolite concentration MEcPP: control 671.68
SlDXS1 [2] = type: in vivo, Nicotiana benthamiana; conditions: FSM 200 μM or NF 40 μM; 5 dpi; compared with mock-treated controls
Procedure, shortened: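 Agrobacterium GV3101 carrying untagged SlDXS1 at OD600 0.8 in MES/MgCl2/acetosyringone buffer, pH 5.6, was mixed 9:1 with an HcPro strain. FSM 200 μM, NF 40 μM or water was added before infiltrating 4-week-old leaves. At 5 dpi, about 300 mg of frozen tissue was extracted in TKMES with protease inhibitors and Triton, then cleared at 2800 g, 4°C. Samples in non-denaturing loading buffer were run on 7% SDS-PAGE and blotted with anti-DXS 1:500 overnight at 4°C.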

SlDXS1-GFP = type: in vivo, Nicotiana benthamiana; conditions: 3 dpi; for number of fluorescent spots (SlDXS1-GFP aggregates) per chloroplast: FSM 200 μM or NF 40 μM, compared with untreated controls
Procedure, shortened: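 Agrobacterium GV3101 carrying SlDXS1-GFP was resuspended to OD600 0.8 in 10 mM MgCl2, 10 mM MES, 150 μM acetosyringone, pH 5.6. It was held 1.5 h at 28°C, then mixed 9:1 with an HcPro silencing-suppressor strain. FSM 200 μM, NF 40 μM or water was added before infiltrating leaves of 4-week-old plants. At 3 dpi, confocal imaging used 488 nm excitation and BP515-525 emission alongside chlorophyll fluorescence. Chloroplast and GFP-dot areas were measured from ≥7 images of different leaves, shown as mean and SD.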

N. benthamiana leaves = test: Leaf bleaching after infiltration with inhibitors; type: in vivo, Nicotiana benthamiana; conditions: FSM 200 μM or NF 40 μM in the agroinfiltration mixture; observed at 5 dpi
Procedure, shortened: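 Leaves of 4-week-old plants were agroinfiltrated with an SlDXS1 construct plus an HcPro silencing suppressor (9:1). FSM 200 μM, NF 40 μM or water was included in the infiltration mixture. Bleaching was scored visually at 5 dpi.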

EcDXS = target: T1, EcDXS (Escherichia coli, UniProt P77488); type: cell-based
T1 sequence (P77488 1-620): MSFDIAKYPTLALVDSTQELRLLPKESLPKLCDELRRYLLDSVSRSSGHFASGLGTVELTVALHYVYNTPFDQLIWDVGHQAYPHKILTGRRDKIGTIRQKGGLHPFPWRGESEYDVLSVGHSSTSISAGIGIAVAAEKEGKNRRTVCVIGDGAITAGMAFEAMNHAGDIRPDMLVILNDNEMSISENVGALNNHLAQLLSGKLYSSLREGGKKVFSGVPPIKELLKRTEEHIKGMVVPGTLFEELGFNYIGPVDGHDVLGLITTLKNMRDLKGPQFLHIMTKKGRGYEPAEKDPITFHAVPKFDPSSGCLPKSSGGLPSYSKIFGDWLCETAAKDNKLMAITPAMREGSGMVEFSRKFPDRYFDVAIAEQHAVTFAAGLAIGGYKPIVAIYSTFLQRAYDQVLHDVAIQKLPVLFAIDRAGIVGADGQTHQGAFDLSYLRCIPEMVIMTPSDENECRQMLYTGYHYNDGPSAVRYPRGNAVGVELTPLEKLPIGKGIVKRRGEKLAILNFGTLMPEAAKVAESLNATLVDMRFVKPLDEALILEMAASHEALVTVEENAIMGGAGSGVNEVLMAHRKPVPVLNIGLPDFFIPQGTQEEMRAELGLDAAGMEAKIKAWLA

SlDXS1 [3] = target: T2, SlDXS1 (Solanum lycopersicum, UniProt Q9XH50); type: cell-based
T2 sequence (Q9XH50 58-719): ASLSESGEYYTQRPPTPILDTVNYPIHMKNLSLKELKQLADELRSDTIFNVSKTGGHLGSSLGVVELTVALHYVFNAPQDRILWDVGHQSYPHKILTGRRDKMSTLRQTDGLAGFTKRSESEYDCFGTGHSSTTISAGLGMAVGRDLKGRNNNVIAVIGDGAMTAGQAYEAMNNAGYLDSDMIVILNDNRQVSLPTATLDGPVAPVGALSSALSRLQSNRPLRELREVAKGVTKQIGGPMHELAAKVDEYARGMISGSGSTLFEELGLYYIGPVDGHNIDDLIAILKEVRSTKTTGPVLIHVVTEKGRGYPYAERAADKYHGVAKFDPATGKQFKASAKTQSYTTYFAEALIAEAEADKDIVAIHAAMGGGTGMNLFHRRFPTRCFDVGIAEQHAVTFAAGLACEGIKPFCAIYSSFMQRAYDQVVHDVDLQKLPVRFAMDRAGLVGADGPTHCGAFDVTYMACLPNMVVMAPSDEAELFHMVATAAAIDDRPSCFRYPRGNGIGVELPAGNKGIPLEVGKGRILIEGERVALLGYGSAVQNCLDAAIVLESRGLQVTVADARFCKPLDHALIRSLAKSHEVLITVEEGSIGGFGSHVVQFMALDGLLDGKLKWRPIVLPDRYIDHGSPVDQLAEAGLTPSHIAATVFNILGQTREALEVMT

[4] = system: E. coli EcAB4-10 cells (EcDXS activity)
SlDXS1 [5] = target: T2, SlDXS1; test: Isothermal titration calorimetry; type: binding

Row | SMILES | Metabolite concentration DXP [1] [pg/mg dry weight] | Metabolite concentration MEP [1] [pg/mg dry weight] | Metabolite concentration MEcPP [1] [pg/mg dry weight] | dimer-to-monomer ratio of SlDXS1 (SlDXS1 [2]) | number of fluorescent spots (SlDXS1-GFP aggregates) per chloroplast (SlDXS1-GFP) | leaf phenotype (N. benthamiana leaves) | proportion of EcDXS dimers (EcDXS) | ratio of insoluble (aggregated) to soluble EcDXS protein (EcDXS) | proportion of SlDXS1 dimers (SlDXS1 [3]) | ratio of insoluble (aggregated) to soluble SlDXS1 protein (SlDXS1 [3]) | cell growth (OD600) [4] | intracellular DXP levels [4] | intracellular IPP/DMAPP levels [4] | size of the fluorescent spots (SlDXS1-GFP aggregates) (SlDXS1-GFP; NF 40 μM) | Kd (SlDXS1 [5]) [µM]
1 | O=CN(O)CCCP(=O)(O)O [FSM, fosmidomycin] | 641.99 | 7.67 | 31.03 | increased | higher amounts | bleaching phenotype | – | – | – | – | – | – | – | – | –
2 | C[C@@](O)(CCO)CC(=O)O [MVA, mevalonic acid] | – | – | – | – | – | – | proportion of dimers decreased | higher ratio of insoluble (aggregated) to soluble | proportion of dimers decreased | higher ratio of insoluble (aggregated) to soluble | did not show any growth impairment | much lower | markedly increased | – | –
3 | CNc1cnn(-c2cccc(C(F)(F)F)c2)c(=O)c1Cl [NF, norflurazon] | 5.73 | 175.33 | 405.61 | decreased | lower amounts | bleaching phenotype | – | – | – | – | – | – | – | larger | –
4 | Cc1ncc(C[n+]2csc(CCO[P@](=O)(O)OP(=O)(O)O)c2C)c(N)n1 [TPP, thiamine diphosphate] | – | – | – | – | – | – | – | – | – | – | – | – | – | – | 4.2 ± 0.7
